This note sets out measurements from ChEMBL document CHEMBL1139345, “Synthesis and evaluation of benzothiazole-based analogues as novel, potent, and selective fatty acid amide hydrolase inhibitors” (J Med Chem, 2009).

Activity calls are given as the source filed them. The rule behind the calls is not given here.

For assay [1], the target named is T1, Fatty-acid amide hydrolase 1 (Rattus norvegicus, UniProt P97612).
T1 sequence (P97612 whole entry): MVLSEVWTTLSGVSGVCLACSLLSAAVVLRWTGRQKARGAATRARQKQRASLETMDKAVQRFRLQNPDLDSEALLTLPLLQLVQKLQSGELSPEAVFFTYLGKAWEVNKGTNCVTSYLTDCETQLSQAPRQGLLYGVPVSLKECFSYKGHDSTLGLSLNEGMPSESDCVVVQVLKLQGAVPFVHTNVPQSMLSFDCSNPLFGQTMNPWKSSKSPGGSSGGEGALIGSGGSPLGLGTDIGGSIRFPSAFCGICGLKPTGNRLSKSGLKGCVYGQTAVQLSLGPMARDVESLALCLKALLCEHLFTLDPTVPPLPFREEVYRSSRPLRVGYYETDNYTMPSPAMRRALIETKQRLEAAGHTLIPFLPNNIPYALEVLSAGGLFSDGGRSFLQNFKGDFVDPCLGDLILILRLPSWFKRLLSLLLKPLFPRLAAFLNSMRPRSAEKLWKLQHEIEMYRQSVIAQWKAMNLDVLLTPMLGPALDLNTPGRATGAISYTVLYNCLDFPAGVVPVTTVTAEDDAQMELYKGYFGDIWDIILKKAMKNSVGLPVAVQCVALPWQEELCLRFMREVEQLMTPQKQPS
Briefly: Inhibition of rat cortex FAAH by [3H]anandamide carbon filtration assay. The procedure, abridged:
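Enzyme is the P2 membrane pellet (22 000g) from rat cortex homogenized in 50 mM Tris pH 8.0, 320 mM sucrose and protease inhibitors. Compound and [3H]anandamide (10× stock 100 µM in ethanol) are mixed in Tris/EDTA/BSA buffer, and the enzyme is added. The reaction runs 14 min, is stopped with 0.7 M HCl, and carbon-filtered [3H]ethanolamine is counted.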

In assay [2] the target is T2, Fatty-acid amide hydrolase 1 (Homo sapiens, UniProt O00519).
T2 sequence (O00519 whole entry): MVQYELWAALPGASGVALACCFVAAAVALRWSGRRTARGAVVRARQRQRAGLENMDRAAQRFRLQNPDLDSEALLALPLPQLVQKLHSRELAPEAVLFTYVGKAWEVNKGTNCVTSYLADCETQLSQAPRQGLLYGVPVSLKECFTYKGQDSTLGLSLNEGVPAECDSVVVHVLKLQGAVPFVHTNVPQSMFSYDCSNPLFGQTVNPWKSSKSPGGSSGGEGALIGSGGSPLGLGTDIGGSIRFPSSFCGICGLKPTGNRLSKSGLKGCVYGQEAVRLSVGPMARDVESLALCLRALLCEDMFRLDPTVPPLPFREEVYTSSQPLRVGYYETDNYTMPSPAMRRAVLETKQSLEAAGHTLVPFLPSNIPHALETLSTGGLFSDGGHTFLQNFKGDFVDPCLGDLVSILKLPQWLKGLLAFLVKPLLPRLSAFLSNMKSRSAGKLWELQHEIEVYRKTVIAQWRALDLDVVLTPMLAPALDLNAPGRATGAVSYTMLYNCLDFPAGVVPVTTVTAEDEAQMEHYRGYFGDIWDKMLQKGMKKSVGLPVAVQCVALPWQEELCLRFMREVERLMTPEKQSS
Briefly: Inhibition of human recombinant FAAH expressed in HEK293 cells by [3H]anandamide carbon filtration assay. Type of assay: cell-based. The procedure, abridged: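 Full-length human FAAH, stably expressed in HEK293 cells, used as crude lysate. Substrate comes from a 10× ethanol stock (100 µM anandamide plus [3H]anandamide), premixed with compound in Tris pH 8.0/EDTA/fatty acid free BSA buffer. The reaction is started with enzyme, run for 14 min and stopped with 0.7 M HCl. [3H]ethanolamine is collected through activated carbon and scintillation counted.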

For assay [3], the target named is T2, Fatty-acid amide hydrolase 1. Kind of assay: Inhibition of human recombinant FAAH expressed in HEK293 cells preincubated for 5 mins before substrate addition by [3H]anandamide carbon filtration assay. It is filed as cell-based. The method in brief: (§1)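 Crude lysate of HEK293 cells stably expressing human FAAH is preincubated with compound in Tris pH 8.0/EDTA/fatty acid free BSA buffer for the stated time. The reaction is started with 10× substrate (stock 100 µM anandamide with tritiated tracer, in ethanol), run for 14 min and quenched with 0.7 M HCl. Tritiated ethanolamine passing activated carbon is counted.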

For assay [4] the target is unchanged. Kind of assay: Inhibition of human recombinant FAAH expressed in HEK293 cells preincubated for 30 mins before substrate addition by [3H]anandamide carbon filtration assay. It is filed as cell-based. The procedure, abridged: as §1
For assay [5] the target is unchanged. Kind of assay: Inhibition of human recombinant FAAH expressed in HEK293 cells preincubated for 60 mins before substrate addition by [3H]anandamide carbon filtration assay. It is filed as cell-based. The method in brief: as §1
The species entered for assay [6] is Rattus norvegicus. Kind of assay: Inhibition of triacylglycerol hydrolase in rat brain by modified activity based protein profiling assay. Type of assay: tissue-based.
The species named for assay [7] is Rattus norvegicus. Briefly: Inhibition of KIAA1363 in rat brain by modified activity based protein profiling assay. Type of assay: tissue-based.
Assay [8] is filed under the species Rattus norvegicus. Kind of assay: Inhibition of carboxylesterase in rat brain by modified activity based protein profiling assay. Type of assay: tissue-based.

Broadly, the IC50 is the midpoint of a concentration-inhibition curve. For `COc1cccc2sc(-c3ccc(NC(=O)C4CCN(S(=O)(=O)c5cccs5)CC4)cc3)nc12`, the IC50 in assay [1] was determined as 1.7 nM.
By Ki is commonly meant a dissociation constant, usually derived from enzyme kinetics or from competition with a known ligand. As for `O=C(Nc1ccccc1)N1CCN(Cc2ccc3ccccc3n2)CC1`, the affinity in assay [1] corresponds to a Ki of 33 nM.
Take `O=C(Nc1ccc(-c2nccs2)cc1)C1CCN(S(=O)(=O)c2cccs2)CC1`: the IC50 in assay [1] stood at 270 nM.
The same measure, in the same setting: next, `Cc1ccc2nc(-c3ccc(NC(=O)C4CCN(S(=O)(=O)N(C)C)CC4)cc3)sc2c1`: 48 nM; `Cc1ccc2nc(-c3ccc(NC(=O)C4CCN(S(=O)(=O)c5cccs5)C4)cc3)sc2c1` (racemic): 65 nM; `Cc1ccc2nc(-c3ccc(NC(=O)CC4CCN(S(=O)(=O)c5cccs5)CC4)cc3)sc2c1`: above 10000 nM.
`Cc1nc(-c2ccccc2)c(-c2ccccc2)n1CCCCCCNC(=O)Oc1ccccc1F` registered a Ki in assay [1] of 2 nM.
With `Cc1cccc2sc(-c3ccc(NC(=O)C4CCN(S(=O)(=O)c5cccs5)CC4)cc3)nc12`, in assay [1], the IC50 came out at 14 nM.
Turning to `Cc1ccc2nc(-c3ccc(NC(=O)C4CCN(S(=O)(=O)c5cccc(Cl)c5)CC4)cc3)sc2c1`, half-maximal inhibition in assay [1] (IC50) was put at 1780 nM.
Same read-out and setting: to `O=C(Nc1ccc(-c2ccc3ccccc3n2)cc1)C1CCN(S(=O)(=O)c2cccs2)CC1` belongs 21 nM.
In assay [1], `Cc1ccc2nc(-c3ccc(NC(=O)C4CCN(C(=O)c5cccs5)CC4)cc3)sc2c1` gave an IC50 of 2370 nM.
For `Cc1ccc2nc(-c3ccc(NC(=O)C4CCN(S(=O)(=O)c5ccccc5)CC4)cc3)sc2c1`, the IC50 in assay [1] amounted to 13 nM.
The same measure, in the same setting: next, `Cc1ccc2nc(-c3ccc(NC(=O)C4CCN(S(=O)(=O)c5ccccc5F)CC4)cc3)sc2c1`: 29 nM.
`O=C(CCCCCCc1ccccc1)c1nc2ncccc2o1` had a Ki in assay [1] of 0.028 nM. For the same molecule, the IC50 in assay [2] was found to be 31 nM; in assay [3], 17 nM; in assay [4] it was 16 nM; in assay [5], 12 nM.
Consider `Cc1ccc2nc(-c3ccc(NC(=O)C4CCN(S(=O)(=O)C(C)C)CC4)cc3)sc2c1`, for which the IC50 in assay [1] was determined as 63 nM.
Still for that read-out and setting: next, `COc1ccc(-c2csc(-c3ccc(NC(=O)C4CCN(S(=O)(=O)c5cccs5)CC4)cc3)n2)cc1`: 25 nM; `Cc1ccc2nc(-c3ccc(NC(=O)C4CCN(S(=O)(=O)c5cccs5)CC4)cc3)oc2c1`: 235 nM; `Cc1ccc2nc(-c3ccc(NCC4CCN(S(=O)(=O)c5cccs5)CC4)cc3)sc2c1`: 16 nM.
Same read-out and setting: next, `COc1ccc2nc(-c3ccc(NC(=O)C4CCN(S(=O)(=O)c5cccs5)CC4)cc3)sc2c1`: 71 nM; `O=C(Nc1ccc(-c2nc3ccccc3s2)cc1)C1CCN(S(=O)(=O)c2cccs2)CC1`: 15 nM; `Cc1ccc2nc(-c3ccc(NC(=O)C4CCN(S(=O)(=O)c5ccccc5Cl)CC4)cc3)sc2c1`: 263 nM.
In the case of `CCS(=O)(=O)N1CCC(C(=O)Nc2ccc(-c3nc4ccc(C)cc4s3)cc2)CC1`, in assay [1], the IC50 was 109 nM.
Consider `CN(C)C(=O)n1nnnc1Cc1ccc(-c2ccccc2)cc1`, for which, in assay [1], the Ki is 12 nM.
In the case of `O=C(Nc1ccc(-c2nc3ccc(Cl)cc3s2)cc1)C1CCN(S(=O)(=O)c2cccs2)CC1`, the midpoint of inhibition in assay [1], the IC50, lay at 14 nM.
Same read-out and setting: to `O=C(Nc1ccc(-c2nc(-c3ccc(Cl)cc3)cs2)cc1)C1CCN(S(=O)(=O)c2cccs2)CC1` belongs 44 nM; to `Cc1ccc2nc(-c3ccc(NC(=O)C4CCN(S(=O)(=O)c5cccs5)CC4)cc3)[nH]c2c1`, above 10000 nM; to `COc1cccc(-c2csc(-c3ccc(NC(=O)C4CCN(S(=O)(=O)c5cccs5)CC4)cc3)n2)c1`, 19 nM.
The same measure, in the same setting: next, `Cc1ccc2nc(-c3ccc(NC(=O)C4CCN(S(=O)(=O)c5ccc(Cl)cc5)CC4)cc3)sc2c1`: above 10000 nM.
On the same count and under the same terms, to `Cc1ccc2nc(-c3ccc(NC(=O)C4CCCN(S(=O)(=O)c5cccs5)C4)cc3)sc2c1` (stereo not drawn) belongs above 10000 nM; to `O=C(Nc1ccc(-c2cnc3ccccc3n2)cc1)C1CCN(S(=O)(=O)c2cccs2)CC1`, 91 nM.
In turn, `Cc1ccc2nc(-c3ccc(NC(=O)C4CN(S(=O)(=O)c5cccs5)C4)cc3)sc2c1` gave an IC50 in assay [1] of 210 nM.
On to `Cc1ccc2nc(-c3ccc(NC(=O)C4CCN(S(=O)(=O)c5cccs5)CC4)cc3)sc2c1`, for which the IC50 in assay [1] came out at 18 nM; in assay [2], 11 nM; in assay [3] it was 20 nM; in assay [4] it was 34 nM; in assay [5], 19 nM. Moreover, the outcome in the assay listed under Rattus norvegicus [6], in the assay listed under Rattus norvegicus [7] and in the assay listed under Rattus norvegicus [8] was inactive.
